ChEMBL document CHEMBL1141231, “Discovery and development of a new class of potent, selective, orally active oxytocin receptor antagonists” (J Med Chem, 2005)
Converted amounts (≈) assume the structure as drawn. Where a SMILES comes first, the peptide text is derived from it. Bridges are numbered along the chain shown (N, C = ends). [ ]: non-standard residue; d: D form. Orn = NCCC[C@H](N)C(=O)O; Mpa = O=C(O)CCS

Legend:
[1] = Stability of compound in presence of rat liver microsomes; assay type: ADME
Procedure, shortened: (§1)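 Liver microsomes (human or rat) at final […] in 0.1 M phosphate pH 7.4 with compound at final 40 µM (1% DMSO), preincubated at 37 °C; reaction started with 1 mM NADPH; stopped with cold acetonitrile at 0, 20 and 60 min.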

Homo sapiens = species on record: Homo sapiens; assay: Selectivity for human vasopressin V1a receptor over human oxytocin receptor
[2] = Inhibitory activity against cytochrome P450; assay type: ADME
Procedure, shortened: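 Baculovirus/insect-cell expressed CYP isoforms incubated with compound at several concentrations in 1% DMSO plus isoform-specific fluorogenic substrate; fluorescence after a fixed reaction time used to compute % inhibition and IC50.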

Liver microsomes = assay: Stability of compound in presence of human liver microsomes; assay type: ADME, Microsome; procedure, shortened: as §1
[3] = Solubility in aqueous medium; assay type: physicochemical
Vasopressin V1a receptor [4] = target: T1, Vasopressin V1a receptor (Homo sapiens, UniProt P37288); assay: Displacement of [125I]LVA antagonist from human vasopressin 1a receptor expressed in HEK293-EBNA cells; assay type: cell-based
Target sequence in this assay (P37288 whole entry): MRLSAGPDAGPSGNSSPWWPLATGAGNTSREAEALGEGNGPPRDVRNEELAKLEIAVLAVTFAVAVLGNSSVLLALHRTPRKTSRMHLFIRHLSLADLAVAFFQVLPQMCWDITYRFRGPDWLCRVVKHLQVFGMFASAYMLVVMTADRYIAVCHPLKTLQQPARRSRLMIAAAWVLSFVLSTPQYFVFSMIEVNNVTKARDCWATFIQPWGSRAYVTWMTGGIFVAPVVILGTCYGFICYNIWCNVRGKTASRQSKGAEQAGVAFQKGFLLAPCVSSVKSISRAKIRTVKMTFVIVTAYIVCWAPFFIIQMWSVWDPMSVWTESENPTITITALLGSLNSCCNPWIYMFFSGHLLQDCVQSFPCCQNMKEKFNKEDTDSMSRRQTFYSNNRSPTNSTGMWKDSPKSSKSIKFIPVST

[5] = target: T2, Oxytocin receptor (Rattus norvegicus) (UniProt P70536); assay: Inhibition of oxytocin-induced uterine contractions in nonpregnant rats administered at 10 mg/kg, iv; assay type: functional, organism-based; design: dose 10 mg/kg
T2 sequence (whole entry): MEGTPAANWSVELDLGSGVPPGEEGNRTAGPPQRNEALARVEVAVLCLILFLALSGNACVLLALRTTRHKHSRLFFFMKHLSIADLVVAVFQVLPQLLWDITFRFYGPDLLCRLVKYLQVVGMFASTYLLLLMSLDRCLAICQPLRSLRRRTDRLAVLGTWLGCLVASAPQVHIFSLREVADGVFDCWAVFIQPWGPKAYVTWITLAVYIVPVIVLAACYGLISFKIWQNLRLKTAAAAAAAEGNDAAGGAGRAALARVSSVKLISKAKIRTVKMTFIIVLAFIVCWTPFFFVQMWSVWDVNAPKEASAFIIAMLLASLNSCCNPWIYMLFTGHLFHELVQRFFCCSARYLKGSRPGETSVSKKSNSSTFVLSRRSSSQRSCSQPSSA
Procedure, shortened: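 Anaesthetized nonpregnant rats; compound given as a solution by iv infusion in NP3S, PEG/saline or saline. Uterine intraluminal pressure AUC is read relative to the third OT injection. Inhibition is taken versus vehicle values at 5 min after OT administration.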

[6] = Solubility in saline; assay type: physicochemical
Oxytocin receptor [7] = target: T3, Oxytocin receptor (Homo sapiens, UniProt P30559); assay: biochemical; assay type: cell-based, HEK293-EBNA
T3 sequence (P30559 whole entry): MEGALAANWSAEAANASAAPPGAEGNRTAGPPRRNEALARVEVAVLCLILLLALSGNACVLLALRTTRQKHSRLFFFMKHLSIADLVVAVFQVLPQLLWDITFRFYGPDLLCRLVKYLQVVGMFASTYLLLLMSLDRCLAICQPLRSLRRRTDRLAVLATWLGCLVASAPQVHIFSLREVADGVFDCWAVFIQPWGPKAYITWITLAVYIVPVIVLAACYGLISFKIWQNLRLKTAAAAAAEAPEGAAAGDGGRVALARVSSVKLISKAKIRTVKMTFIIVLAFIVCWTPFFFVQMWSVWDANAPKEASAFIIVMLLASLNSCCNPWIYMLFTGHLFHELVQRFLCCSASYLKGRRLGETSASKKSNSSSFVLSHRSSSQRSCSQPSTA

Oxytocin receptor [8] = target: T3, Oxytocin receptor; assay: Inhibitory activity against human Oxytocin induced intracellular Calcium mobilization in human Oxytocin receptor transfected HEK293-EBNA cells; assay type: functional, cell-based
Oxytocin receptor [9] = target: T4, Oxytocin receptor (Rattus norvegicus, UniProt P70536); assay: Displacement of [125I]OVTA antagonist from rat oxytocin receptor expressed in HEK293-EBNA cells; assay type: cell-based
T4 sequence (P70536 whole entry): T2 sequence (whole entry)

Vasopressin V1a receptor [10] = target: T1, Vasopressin V1a receptor; conditions: HEK293-EBNA, at 10 µM
Target sequence in this assay (P37288 whole entry, looked up): as the sequence (P37288 whole entry) above

[11] = target: T2, Oxytocin receptor (Rattus norvegicus); assay: In vivo efficacy against oxytocin-induced uterine contractions in nonpregnant rats administered iv; assay type: functional, organism-based
Procedure, shortened: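 Anaesthetized nonpregnant rats; compound given as a solution by iv infusion in NP3S, PEG/saline or saline. Contractions read as AUC of intraluminal uterine pressure over 35 min, relative to the third OT injection, and expressed as % inhibition versus a vehicle group. ED50 is taken from a dose-response curve of peak inhibition values.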

[12] = target: T2, Oxytocin receptor (Rattus norvegicus); assay: Inhibition of oxytocin-induced uterine contractions in nonpregnant rats administered at 30 mg/kg, po; assay type: functional, organism-based; design: dose 30 mg/kg
Procedure, shortened: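 Anaesthetized nonpregnant rats dosed orally by esophagus cannulation with a solution in NP3S, PEG/saline or saline. Uterine intraluminal pressure AUC is read versus vehicle. The value is the maximum inhibition within a 3 h interval after OT administration.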

Cytochrome P450 2C9 = Cytochrome P450 2C9 (Homo sapiens, UniProt P11712); assay: Inhibitory activity against cytochrome P450 2C9 isoform
Cytochrome P450 2C9, sequence (P11712 whole entry, canonical isoform): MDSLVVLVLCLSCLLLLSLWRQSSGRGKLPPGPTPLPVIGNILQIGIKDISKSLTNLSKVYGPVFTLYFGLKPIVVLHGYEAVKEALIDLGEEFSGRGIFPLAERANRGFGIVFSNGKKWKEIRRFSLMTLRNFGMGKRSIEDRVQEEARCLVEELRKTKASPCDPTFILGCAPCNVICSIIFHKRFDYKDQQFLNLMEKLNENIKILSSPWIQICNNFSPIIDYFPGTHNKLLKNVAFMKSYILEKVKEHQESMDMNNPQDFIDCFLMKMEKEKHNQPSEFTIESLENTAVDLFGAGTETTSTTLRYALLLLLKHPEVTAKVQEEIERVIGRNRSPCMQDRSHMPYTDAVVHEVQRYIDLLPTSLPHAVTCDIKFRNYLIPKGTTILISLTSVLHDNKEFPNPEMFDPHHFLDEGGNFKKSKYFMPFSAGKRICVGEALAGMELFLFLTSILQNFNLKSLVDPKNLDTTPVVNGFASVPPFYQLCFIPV

[13] = target: T5, Oxytocin receptor (Homo sapiens) (UniProt P30559); assay: Displacement of [125I]OVTA antagonist from human oxytocin receptor expressed in HEK293-EBNA cells at 10 uM; assay type: cell-based
T5 sequence (whole entry): T3 sequence (P30559 whole entry)

Cytochrome P450 3A4 = Cytochrome P450 3A4 (Homo sapiens, UniProt P08684); assay: Inhibitory activity against cytochrome P450 3A4 isoform; assay type: ADME
Cytochrome P450 3A4, sequence (P08684 whole entry, canonical isoform): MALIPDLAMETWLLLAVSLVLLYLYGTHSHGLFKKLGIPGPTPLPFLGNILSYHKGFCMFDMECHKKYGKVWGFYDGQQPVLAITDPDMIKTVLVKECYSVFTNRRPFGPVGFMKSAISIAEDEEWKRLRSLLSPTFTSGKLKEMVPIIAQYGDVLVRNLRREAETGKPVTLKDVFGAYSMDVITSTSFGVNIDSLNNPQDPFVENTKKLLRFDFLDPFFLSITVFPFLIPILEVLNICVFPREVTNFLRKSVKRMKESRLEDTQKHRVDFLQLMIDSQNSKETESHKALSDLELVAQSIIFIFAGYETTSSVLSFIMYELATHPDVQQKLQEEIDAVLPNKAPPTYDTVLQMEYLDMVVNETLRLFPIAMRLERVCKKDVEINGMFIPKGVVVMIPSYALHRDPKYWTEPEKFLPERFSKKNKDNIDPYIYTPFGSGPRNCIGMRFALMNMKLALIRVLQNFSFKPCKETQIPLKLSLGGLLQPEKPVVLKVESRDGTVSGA
Procedure, shortened: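 Baculovirus/insect-cell-expressed CYP isoforms are incubated with a specific fluorogenic substrate and several compound concentrations in 1% DMSO. Fluorescence of the product after a defined reaction time gives % inhibition at each concentration and the IC50.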

[14] = aqueous medium, read-out: Solubility

SMILES	Ratio Ki (Homo sapiens)	Ki (Vasopressin V1a receptor [4]) [nM]	Ki (Oxytocin receptor [7]) [nM]	inhibition (Vasopressin V1a receptor [10]) [%]	inhibition [13] [%]	also measured
CN(C)CCCOc1ccc(S(=O)(=O)N(CC(=O)N/N=C2\C(=O)NC(=O)c3ccccc32)c2ccc(Cl)cc2)cc1	456	730	1.6			metabolised [1]: 89%; IC50 [2]: > 1000 nM; MET (Liver microsomes): 91%; solubility [3, 14]: 580 µg/mL (≈ 970 µM); inhibition [5]: 39.8%; solubility [6]: 2 µg/mL (≈ 3.34 µM); IC50 (Oxytocin receptor [8]): 15 nM; Ki (Oxytocin receptor [9]): 2.7 nM
Cc1ccc(N(CC(=O)N/N=C/c2ccccc2O)S(=O)(=O)c2ccccc2)cc1			67	< 50		
CN(C)CCCOc1ccc(S(=O)(=O)N(CC(=O)N/N=C2\C(=O)Nc3ccccc32)c2ccc(Cl)cc2)cc1	59	65	1.1			metabolised [1]: 26%; IC50 [2]: > 1000 nM; MET (Liver microsomes): 0%; ED50 [11]: 7.5 mg/kg; inhibition [5]: 67.4%; IC50 (Oxytocin receptor [8]): 14 nM; inhibition [12]: 22%; Ki (Oxytocin receptor [9]): 4.6 nM
COCCOCCOc1ccc(S(=O)(=O)N(CC(=O)N/N=C2\C(=O)Nc3ccccc32)c2ccc(Cl)cc2)cc1	176	511	3			metabolised [1]: 89%; MET (Liver microsomes): 79%; IC50 (Cytochrome P450 2C9): 330 nM; solubility [3, 14]: < 1 µg/mL; inhibition [5]: 23.3%; solubility [6]: < 1 µg/mL; IC50 (Oxytocin receptor [8]): 7 nM; Ki (Oxytocin receptor [9]): 12 nM
CCOc1ccc(S(=O)(=O)N(CC(=O)OC)c2ccc(C)cc2)cc1				< 50	< 50	
Cl.O=C(CN(c1ccc(Cl)cc1)S(=O)(=O)c1ccc(OCCN2CCOCC2)cc1)/N=N/c1c(O)[nH]c2ccccc12						solubility [3, 14]: 127 µg/mL; solubility [6]: 2.5 µg/mL
CNCCCC12CCC(c3ccccc31)c1ccccc12.Cl [MAPROTILINE HYDROCHLORIDE]						solubility ([3]; buffer): 580 µg/mL; solubility [6]: 2 µg/mL
COc1ccccc1/C=N/NC(=O)CN(c1ccc(C)cc1)S(=O)(=O)c1ccccc1				< 50	< 50	
CC(C)CCN(CC(=O)N1CCc2ccccc2C1)S(=O)(=O)c1ccccc1				< 50	< 50	
O=C(CN(c1ccc(Cl)cc1)S(=O)(=O)c1ccc(OCCN2CCOCC2)cc1)N/N=C1\C(=O)Nc2ccccc21	148	133	0.9			metabolised [1]: 21%; IC50 [2]: > 1000 nM; MET (Liver microsomes): 57%; ED50 [11]: 9.4 mg/kg; inhibition [5]: 43%; inhibition [12]: 30%; Ki (Oxytocin receptor [9]): 8 nM
O=C(CN(c1ccccc1)S(=O)(=O)c1ccccc1)N/N=C1\C(=O)Nc2ccccc21			90	< 50		
O=C(CCc1ccc(S(=O)(=O)N(CC(=O)N/N=C2\C(=O)Nc3ccccc32)c2ccc(Cl)cc2)cc1)NCCCO	102	94	0.9			solubility [3, 14]: < 1 µg/mL; solubility [6]: < 1 µg/mL
CCN(CC)C(=O)CN(c1ccc(OC)cc1)S(=O)(=O)c1ccccc1				< 50	< 50	
Cc1ccc(N(CC(=O)N/N=C/c2ccccc2Cl)S(=O)(=O)c2ccccc2)cc1				< 50	< 50	
CN(C)CCCNC(=O)CCc1ccc(S(=O)(=O)N(CC(=O)/N=N/c2c(O)[nH]c3ccccc23)c2ccc(Cl)cc2)cc1.O=C(O)C(F)(F)F						solubility [3, 14]: 20000 µg/mL; solubility [6]: < 1 µg/mL
Cc1ccc(N(CC(=O)N/N=C/c2ccccc2F)S(=O)(=O)c2ccccc2)cc1				< 50	< 50	
CN(C)CCCNC(=O)CCc1ccc(S(=O)(=O)N(CC(=O)/N=N/c2c(O)[nH]c3ccccc23)c2ccc(Cl)cc2)cc1.O=C(O)/C=C/C(=O)O						solubility [3, 14]: 20000 µg/mL; solubility [6]: 10000 µg/mL
CCOc1ccc(C[C@H]2NC(=O)CCSSC[C@@H](C(=O)N3CCC[C@H]3C(=O)N[C@@H](CCCN)C(=O)NCC(N)=O)NC(=O)[C@H](CC(N)=O)NC(=O)[C@H]([C@@H](C)O)NC(=O)[C@H]([C@@H](C)CC)NC2=O)cc1 [ATOSIBAN] ([Mpa][dY](Et)ITNCP[Orn]G-NH2; disulfide 1-6)		0.63	27			IC50 (Oxytocin receptor [8]): 59 nM; Ki (Oxytocin receptor [9]): 76 nM

SMILES	Ratio Ki (Homo sapiens)	Ki (Vasopressin V1a receptor [4]) [nM]	Ki (Oxytocin receptor [7]) [nM]	inhibition (Vasopressin V1a receptor [10]) [%]	inhibition [13] [%]	also measured
COCCOc1ccc(S(=O)(=O)N(CC(=O)N/N=C2\C(=O)Nc3ccccc32)c2ccc(Cl)cc2)cc1	171	1180	7			solubility [3, 14]: < 1 µg/mL; solubility [6]: < 1 µg/mL; Ki (Oxytocin receptor [9]): 33 nM
COc1ccc(N(CC(=O)Nc2cccc(Cl)c2C)S(=O)(=O)c2ccccc2)cc1Cl				< 50	< 50	
O=C(CN(CCc1ccccc1)S(=O)(=O)c1ccccc1)N1CCc2ccccc2C1				< 50	< 50	
Cc1ccc(N(CC(=O)Nc2cccc(Cl)c2C)S(C)(=O)=O)cc1				< 50	< 50	
COc1ccc(S(=O)(=O)N(CC(=O)Nc2cccc(Cl)c2C)c2ccc(C)cc2)cc1OC			620	< 50		
CCOc1ccc(S(=O)(=O)N(CC(=O)N/N=C2\C(=O)Nc3ccccc32)c2ccc(Cl)cc2)cc1	120	471	3.9			
CN(C)CCCOc1ccc(S(=O)(=O)N(CC(=O)N/N=C2\C(=O)Nc3ccncc32)c2ccc(Cl)cc2)cc1	5	618	115			metabolised [1]: 41%; IC50 [2]: > 1000 nM; MET (Liver microsomes): 20%; inhibition [5]: 23.8%; IC50 (Oxytocin receptor [8]): 840 nM; Ki (Oxytocin receptor [9]): 140 nM
CN(C)CCOc1ccc(S(=O)(=O)N(CC(=O)N/N=C2\C(=O)Nc3ccccc32)c2ccc(Cl)cc2)cc1	84	176	2.1			IC50 (Oxytocin receptor [8]): 59 nM; Ki (Oxytocin receptor [9]): 15 nM
O=C(CN(c1ccc(Cl)cc1)S(=O)(=O)c1ccc(NCCN2CCOCC2)cc1)N/N=C1\C(=O)Nc2ccccc21	84	582	7			metabolised [1]: 40%; MET (Liver microsomes): 73%; IC50 (Cytochrome P450 3A4): 310 nM; Ki (Oxytocin receptor [9]): 25 nM
O=C(CN(c1ccc(Cl)cc1)S(=O)(=O)c1ccccc1)N/N=C1\C(=O)Nc2ccccc21	70	611	8.7			
CN(C)CCCOc1ccc(S(=O)(=O)N(CC(=O)/N=N/c2c(O)[nH]c3ccncc23)c2ccc(Cl)cc2)cc1.O=C(O)C(F)(F)F						solubility [3, 14]: 20000 µg/mL; solubility [6]: 10000 µg/mL
O=C(CN(c1ccc(Cl)cc1)S(=O)(=O)c1ccccc1)Nc1ccccc1				< 50	< 50	
CN(C)CCCOc1ccc(S(=O)(=O)N(CC(=O)/N=N/c2c(O)[nH]c3ccccc23)c2ccc(Cl)cc2)cc1.Cl						solubility [3, 14]: 180 µg/mL; solubility [6]: 7 µg/mL
CCOc1ccc(S(=O)(=O)N(CC(=O)NN)c2ccc(C)cc2)cc1				< 50	< 50	
COc1ccc(S(=O)(=O)N(CC(=O)/N=N/c2c(O)[nH]c3ccccc23)c2ccc(Cl)cc2)cc1OC	33	596	18			
CCOc1ccc(S(=O)(=O)N(CC(=O)N/N=C2\C(=O)Nc3ccccc32)c2ccc(C)cc2)cc1	100					ED50 [11]: 10 mg/kg; inhibition [5]: 49.9%
O=C(CN(c1ccc(Cl)cc1)S(=O)(=O)c1ccccc1)N/N=C/c1ccccc1O			67	< 50		
